Screening results deposited in PubChem BioAssay by several laboratories.
In the library only some 2.9% were active in any assay of this set; here they are far more common.
VIM-2 inhibitor: blocks Pseudomonas aeruginosa VIM-2 metallo-beta-lactamase; purified VIM-2, nitrocefin hydrolysis, epi-absorbance fluorescence; inhibition, % at 5.6 µM; hit rate 0.89% among 290,000;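 active means inhibition above the mean of all tested compounds plus 3 SD, cutoff set per screening run, cut at about 7.5% in these data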;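 further: red hydrolysis product quenches plate fluorescence so inhibitors raise well fluorescence; 0% = enzyme with DMSO and 100% = DMSO without enzyme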
PolyA inh: yeast polyadenylation inhibition; S. cerevisiae SKY197-pL101 polyadenylation reporter, beta-gal luminescence; efflux-impaired pdr1/pdr3 knockout yeast; score 100 = 6 SD above DMSO; activity score, % at 12 µM; hit rate 0.02% among 300,000; AID 1875;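 active means lowest replicate activity score at least 50, where 100 means six control SD above control mean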;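 further: yeast exposed to compound for 9 h at 30 °C; higher score means more reporter readthrough which indicates perturbed polyadenylation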
SUMO Mot1 rescue: blocks SUMOylation pathway, rescuing yeast Mot1-301 growth; S. cerevisiae Mot1-301 growth rescue, ATP luminescence, 38.5C; percent above DMSO median, 100 means doubled; growth rescue, % at 18.8 µM; hit rate 1% among 320,000;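 active means every valid replicate shows activation above 250% relative to neutral control wells; inactive means the rest, any valid replicate at or below 250%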;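 further: OY570 slx delta 5 strain wells were the positive control but not used for scaling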
IMP-1 inh: inhibitors of Pseudomonas aeruginosa IMP-1 metallo-beta-lactamase; inhibition, % at 5.6 µM; purified IMP-1, nitrocefin hydrolysis, epi-absorbance fluorescence; hit rate 0.45% among 290,000;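 active means inhibition above the mean plus 3 SD of all compounds in the same screening run, cut at about 4.5% in these data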;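 further: 0% = IMP-1 with DMSO and 100% = DMSO wells lacking enzyme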
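Assay system: purified IMP-1; Quantity: IMP-1 0.2 nM before substrate addition; Medium: HEPES buffer pH 7.1 with ZnSO4 and Brij 35; Incubation: 15 min enzyme–compound preincubation, then 25 min nitrocefin reaction, 25 °C; Signal: fluorescence quenching readout, ex 480/em 530 nm; Controls: DMSO with and without IMP-1; Repeats: singlicate testing.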
NLRP3 yeast inh: inhibitors of NALP3 inflammasome in yeast. Yeast reconstituted NLRP3/ASC/caspase-1, beta-gal luminescence, 24 h. inhibition, % at 10 µM. hit rate 0.39% among 330,000. AID 2825;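 active means inhibition of 50% or more; inactive means inhibition below 50%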;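 further: plate controls were induced DMSO wells for no effect and uninduced yeast grown without galactose for full effect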
NALP1 inh: inhibitors of NALP1 inflammasome in yeast. inhibition, % at 10 µM. S. cerevisiae NALP1/ASC/caspase-1 growth, X-gal OD620, 72 h. hit rate 0.61% among 280,000. AID 2071; in the data active means inhibition mostly above about 24%, no sharp cut-off; inactive means mostly below about 32%
An asterisk follows results filed as active; . = no result shown.

SMILES	VIM-2 inhibitor	PolyA inh	SUMO Mot1 rescue	IMP-1 inh	NLRP3 yeast inh	NALP1 inh
Cc1cc(C)n(C(=O)CNC(=O)c2cccc(Cl)c2)n1	-3.0	-6.5	.	-3.0	17.2	-10.8
CN(C(=O)c1ccc2nc(N)sc2c1)c1ccccc1	-1.5	11.4	-19.0	-1.0	18.2	5.6
COc1ccccc1N(C)S(=O)(=O)c1ccc(C)c(C(=O)NC(C)c2ccccn2)c1 (stereo not drawn)	.	.	4.5	.	-1.1	.
O=C(Nc1ccccc1)c1ccc(S(=O)(=O)N2CCCC2)cc1	-3.3	-9.7	-3.8	-4.5	21.1	-10.9
Cc1ccc(C)c(S(=O)(=O)N2CCN(C(=O)CSc3ccccc3F)CC2)c1	-1.9	8.4	-9.9	-5.8	21.5	4.4
CCCNC(=O)c1ccccc1NC(=O)c1ccc(CSc2ccccc2)cc1	0.0	-2.3	358.1*	-0.1	18.8	33.0
C=CCc1c(Cl)nc(C)nc1NCc1ccccc1	2.7	-3.5	-23.1	1.8	16.1	8.1
Cc1ccccc1NS(=O)(=O)c1ccc2c3c(cccc13)C(=O)N2C	1.0	-3.1	351.0*	-0.8	8.4	20.0
CC(=O)OCC1=C(C(=O)O)N2C(=O)[C@@H](NC(=O)Cc3cccs3)[C@H]2SC1	-1.3	-14.2	18.3	-3.2	-1.4	135.8*
CC(C(=O)O)N1C(=O)C2C3CC(C2C1=O)C1C(c2ccccc2)c2sc(=O)[nH]c2SC31 (stereo not drawn)	1.4	2.6	-17.5	6.5*	13.7	19.8
O=C1CC2(CCN(C(=O)COc3ccccc3F)CC2)Oc2ccccc21	.	-6.2	602.0*	.	12.2	.
CCOC(=O)N1CCN(c2c(-c3ccc(C(C)C)cc3)c(=O)c2=O)CC1	0.5	-4.8	6.3	5.3*	3.8	3.7
COc1ccccc1NC(=O)C(=O)Nc1ccc2c(c1)N(C(=O)C1CC1)CCC2	.	-5.9	.	.	-3.0	.
COc1cc2c(=O)n(CCC(=O)NCC3CCCO3)c(=O)n(CC(=O)Nc3ccc(F)cc3)c2cc1OC (stereo not drawn)	-0.8	2.2	283.5*	-2.5	18.6	8.2
Cc1nn(Cc2ccccc2)c(C)c1CNC(=O)CN=C1NS(=O)(=O)c2ccccc21	.	.	.	.	4.7	.
O=C(N/N=C/c1cccn1-c1ccc([N+](=O)[O-])cc1)c1cccnc1	-4.1	-10.6	-15.7	-2.3	13.9	.
Cc1ccc(Nc2cc(C)nc(-c3ccccc3)n2)cc1	-2.2	-19.2	-15.6	-2.2	18.8	12.4
COc1ccc(C(=O)C(CCCCC(CN(C)C)C(=O)c2ccc(OC)cc2)CN(C)C)cc1 (stereo not drawn)	-2.0	-3.9	-9.4	-3.6	8.1	24.8*
CCOC(=O)c1c(NC(=O)c2cccc(N3C(=O)CCC3=O)c2)sc2c1CCN(CC)C2	7.9*	0.4	2.7	-0.9	7.4	20.9
O=C(NS(=O)(=O)Nc1ccc(Br)cn1)c1c[nH]c2ccccc12	-3.0	8.0	-0.5	-3.1	5.3	6.1
Cc1ccc(NC(=O)Cn2c(=O)cnc3ccccc32)cc1S(=O)(=O)N(C)C	-3.0	-9.6	1.0	-0.7	9.0	16.6
COc1ccc(-n2c(C)c([N+](=O)[O-])c3ccc(O)c(CN(C)C)c32)cc1	-4.6	0.5	2.3	-1.1	20.5	24.2*
CN(Cc1c(F)cccc1Cl)C(=O)c1ccc(NS(=O)(=O)c2ccc3[nH]c(=O)[nH]c3c2)cc1	.	5.1	-1.7	.	13.0	.
Brc1ccc(CNc2ccc3ncccc3c2)cc1	2.1	4.1	156.6	-2.8	11.1	13.8
O=C(COc1ccc(Cl)cc1Cl)NCCCn1ccnc1	-2.0	0.5	6.0	-2.0	11.6	8.1
SMILES	VIM-2 inhibitor	PolyA inh	SUMO Mot1 rescue	IMP-1 inh	NLRP3 yeast inh	NALP1 inh
C/C(=N\NC(N)=S)C1=CCC2C3CC[C@H]4CC(O)CC[C@]4(C)C3CC[C@]12C (stereo partly drawn)	-4.5	-78.2	348.3*	-4.3	36.7	-2.9
CCN(CC(=O)Nc1ccc(NC(C)=O)cc1)C(=O)/C=C/c1ccc([N+](=O)[O-])cc1	.	-1.0	11.8	.	12.0	.
CC(C)c1nnc(NC(=O)CCC(=O)Nc2ccc3cn[nH]c3c2)s1	-2.5	8.6	-21.1	-4.0	8.8	-8.0
O=C(O)c1ccc(-c2ccc(/C=N/Nc3ccc([N+](=O)[O-])cc3)o2)cc1	-1.5	-2.7	196.9	-2.9	30.9	.
COc1ccc(Cl)cc1NC(=O)Cn1nnc(C(=O)NCc2ccc3c(c2)OCO3)c1N	-0.9	-5.4	-7.4	17.9*	8.3	6.3
Nc1nc(-c2ccc3c(c2)OCCO3)c(CC(=O)O)s1	1.5	27.7	118.2	9.9*	15.3	0.6
COc1cccc(-c2nc(SC)nc3sc(C(=O)NC(C)(C)C)c(N)c23)c1	.	-0.5	-20.3	.	18.5	.
CCOC(=O)c1cc(-c2ccccc2)nc2c1c(C)nn2-c1ccccn1	-5.5	-14.0	6.2	-7.0	26.8	11.3
Cc1ccc(S(=O)(=O)/N=C(/Nc2ccc([N+](=O)[O-])cc2)c2ccccc2)cc1	0.3	-7.5	-16.4	-2.5	9.5	23.5
Fc1ccccc1OCCn1c(=S)[nH]c2ccccc21	-4.5	-14.7	18.1	-3.1	32.9	-6.4
CCOC(=O)c1c(-c2ccccc2)nc2c(C)cccn12	-0.6	11.3	-3.8	-3.6	20.5	4.3
O=C(CN1CCN(Cc2cccc3ccccc23)CC1)NCCc1ccccc1	-0.1	-10.5	-11.3	-3.6	7.2	26.6*
CCCc1nc2sc3c(SCC(=O)NCc4ccco4)ncnc3c2c2c1CCC2	1.4	8.4	-17.1	14.7*	5.5	-8.6
CCOC(=O)C1C(=O)C(C(C)=O)C(=O)CC1CC(C)SCC (stereo not drawn)	-2.6	19.2	17.0	-2.2	9.8	44.0*
O=c1c2c3c(sc2ncn1/N=C/c1ccc([N+](=O)[O-])o1)CCCC3	-0.8	-12.5	289.6*	-0.2	34.7	10.3
Cc1ccc(C)c(OCCCC(=O)Nc2ccc(N3CCOCC3)cc2)c1	-3.6	-2.2	.	6.3*	-1.2	.
CCCN(CC1CC1)C(=S)NC(=O)c1cc(Br)ccc1Cl	.	.	.	.	19.8	.
Cc1c(C(=O)NCc2cccs2)oc2ccc(Br)cc12	1.4	-5.6	33.4	5.3*	12.2	6.7
COc1ccc(Nc2nnc(SCc3cc([N+](=O)[O-])cc4c3OCOC4)s2)cc1	-6.5	-6.2	-13.5	-4.9	-1.4	43.6*
O=C(CN1C(=O)NC2(CCCCC2)C1=O)N1CCN(S(=O)(=O)c2ccc(F)c(F)c2F)CC1	.	.	.	.	16.1	.
O=C(CSc1nnc(-c2cccs2)n1C1CC1)NC1CCS(=O)(=O)C1 (stereo not drawn)	.	.	-12.2	.	14.2	.
